Data as given in ChEMBL document CHEMBL4219033, “Anticancer activity profiling of parthenolide analogs generated via P450-mediated chemoenzymatic synthesis” (2018).

Experiments:
Type in all cases: functional
HeLa = assay: Cytotoxicity against human HeLa cells assessed as cell viability at 10 uM after 24 hrs by MTT assay relative to control; details: read-out: Activity
Summary of the method: (§1)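 Adherent lines in DMEM plus 10% FBS and penicillin-streptomycin, 37 °C, 5% CO2, lifted with Accutase. Seeded at 500–10,000 cells/well and rested 15 h. Compounds from 10 mM DMSO stocks dosed at 10 µM final, 1% DMSO final, n = 5, for 24 h. Medium then swapped for 1 mg/ml MTT in phenol-red-free medium for 3 h at 37 °C. Formazan dissolved in DMSO, OD read at 550 nm. Viability normalised to 1% DMSO vehicle control.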

A549 = assay: Cytotoxicity against human A549 cells assessed as cell viability at 10 uM after 24 hrs by MTT assay relative to control; details: A549, 24 h, read-out: Activity; summary of the method: as §1
SK-N-MC = assay: Cytotoxicity against human SK-N-MC cells assessed as cell viability at 10 uM after 24 hrs by MTT assay relative to control; details: read-out: Activity; summary of the method: as §1
JeKo-1 [1] = assay: Cytotoxicity against human JeKo1 cells assessed as cell viability at 2 uM after 24 hrs by MTT assay relative to control; details: JeKo-1, 24 h, read-out: Activity
Summary of the method: (§2)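 Suspension lines grown in α-MEM plus 10% FBS and penicillin-streptomycin, 37 °C, 5% CO2. Seeded at 30,000 cells/well in phenol-red-free α-MEM and rested 15 h. Exposed to 10 µM, or 2 µM in the lower-dose repeat, at 1% DMSO final for 24 h. 5 mg/ml MTT added directly for 3 h at 37 °C. Plates spun, formazan dissolved in DMSO, OD read at 550 nm. Viability relative to vehicle.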

Jurkat [2] = assay: Cytotoxicity against human Jurkat cells assessed as cell viability at 10 uM after 24 hrs by MTT assay relative to control; details: read-out: Activity; summary of the method: as §2
SK-MEL-2 = assay: Cytotoxicity against human SK-MEL-2 cells assessed as cell viability at 10 uM after 24 hrs by MTT assay relative to control; details: SK-MEL-2, 24 h, read-out: Activity; summary of the method: as §1
JeKo-1 [3] = assay: Cytotoxicity against human JeKo1 cells assessed as cell viability at 10 uM after 24 hrs by MTT assay relative to control; details: JeKo-1, 24 h, read-out: Activity; summary of the method: as §2
PC-3 = assay: Cytotoxicity against human PC3 cells assessed as cell viability at 10 uM after 24 hrs by MTT assay relative to control; details: PC-3, 24 h, read-out: Activity; summary of the method: as §1
HCT-116 = assay: Cytotoxicity against human HCT116 cells assessed as cell viability at 10 uM after 24 hrs by MTT assay relative to control; details: HCT-116, 24 h, read-out: Activity; summary of the method: as §1
MDA-MB-231 = assay: Cytotoxicity against human MDA-MB-231 cells assessed as cell viability at 10 uM after 24 hrs by MTT assay relative to control; details: MDA-MB-231, 24 h, read-out: Activity; summary of the method: as §1
SJSA-1 = assay: Cytotoxicity against human SJSA1 cells assessed as cell viability at 10 uM after 24 hrs by MTT assay relative to control; details: SJSA-1, 24 h, read-out: Activity; summary of the method: as §1
Jurkat [4] = assay: Cytotoxicity against human Jurkat cells assessed as cell viability at 2 uM after 24 hrs by MTT assay relative to control; details: read-out: Activity; summary of the method: as §2

SMILES	viability at 10 µM (HeLa) [%]	viability at 10 µM (A549) [%]	viability at 10 µM (SK-N-MC) [%]	viability at 2 µM (JeKo-1 [1]) [%]	viability at 10 µM (Jurkat [2]) [%]	viability at 10 µM (SK-MEL-2) [%]	viability at 10 µM (JeKo-1 [3]) [%]	viability at 10 µM (PC-3) [%]	viability at 10 µM (HCT-116) [%]	viability at 10 µM (MDA-MB-231) [%]	viability at 10 µM (SJSA-1) [%]	viability at 2 µM (Jurkat [4]) [%]
C=C1C(=O)O[C@@H]2[C@H]3O[C@]3(C)CC/C=C(/COC(=O)c3cc(-c4ccc(Cl)cc4)on3)CC[C@@H]12	88.4	102	64.5	90.6	47.1	98.6	39.4	95.2	103	100	100	94
C=C1C(=O)O[C@@H]2[C@H]3O[C@]3(C)CC/C=C(/COC(C(=O)OCc3ccccc3)c3ccccc3)CC[C@@H]12 (some centres undefined)	79.2	81.5	97.8	98.7	1	80.7	0.8	85.2	45.8	88.1	101	87.8
C=C1C(=O)O[C@@H]2[C@H]3O[C@]3(C)CC/C=C(/COCc3ccccc3)CC[C@@H]12	74.8	99.3	75.3	100	6	84.2	5	94.7	96.3	100	99.4	91
C=C1C(=O)O[C@@H]2[C@H]3O[C@]3(C)CC/C=C(/COC(=O)Nc3cccc4ccccc34)CC[C@@H]12	75	84.5	104	102	89	73.6	16.8	81.9	100	100	98.3	96
C=C1C(=O)O[C@@H]2[C@H]3O[C@]3(C)CC/C=C(/C)[C@@H](OC(=O)c3ccc4ccccc4c3)C[C@@H]12	88.8	95.8	96.8	97	86.1	98.7	71.9	83.4	100	100	100	83.4
C=C1C(=O)O[C@@H]2[C@H]3O[C@]3(C)CC/C=C(/COC(C(=O)OCC)c3ccc(C(F)(F)F)cc3)CC[C@@H]12 (some centres undefined)	89.6	74.8	96.9	89.3	29.3	89.8	26.4	87.2	77.5	96.3	100	90.2
C=C1C(=O)O[C@@H]2[C@H]3O[C@]3(C)CC/C=C(/C)[C@@H](OC(C(=O)OCC)c3ccccc3)C[C@@H]12 (some centres undefined)	77.5	60.7	100	76.6	0	72.5	-2.9	78.9	46.2	90	100	85.9
C=C1C(=O)O[C@@H]2[C@H]3O[C@]3(C)CC/C=C(/COC(=O)c3ccc4ccccc4c3)CC[C@@H]12	75	84.5	104	89.2	75.7	73.6	63.2	81.9	100	100	98.3	97.9
C=C1C(=O)O[C@@H]2[C@H]3O[C@]3(C)CC/C=C(/COc3coc(-c4ccc(Br)cc4)c3)CC[C@@H]12	59.2	95.2	90.9	98.8	0	103	-2	97.1	26.4	87.1	93.7	87.6
C=C1C(=O)O[C@@H]2[C@H]3O[C@]3(C)CC/C=C(/C)[C@@H](OC(C(=O)OCC)c3ccc(C(F)(F)F)cc3)C[C@@H]12 (some centres undefined)	67.1	70.4	69.8	76.3	0	71.2	-1.4	60.4	20	77.6	100	80.6
C=C1C(=O)O[C@@H]2[C@H]3O[C@]3(C)CC/C=C(\C)[C@@H](OC(=O)c3ccc(C(F)(F)F)cc3)C[C@@H]12	68	90.4	67.4	93.6	93.2	88.1	23.3	47.6	40	69	58.2	78.9
C=C1C(=O)O[C@@H]2[C@H]3O[C@]3(C)CC/C=C(/C)[C@@H](OC(=O)c3cccs3)C[C@@H]12	87.5	102	98.2	98.1	15.4	94.7	12.9	93	29.4	97.6	98.3	94
C=C1C(=O)O[C@@H]2[C@H]3O[C@]3(C)CC/C=C(/COC(C(=O)OCC)c3ccccc3)CC[C@@H]12 (some centres undefined)	85.1	59.1	98	88.6	18.3	81.2	16.5	85.8	76.7	98.8	100	87.8
C=C1C(=O)O[C@@H]2[C@H]3O[C@]3(C)CC/C=C(/COCc3ccc(C(F)(F)F)cc3)CC[C@@H]12	72.5	87.7	93.6	97.3	21.8	79.6	18.2	89.3	82.9	100	100	100
C=C1C(=O)O[C@@H]2[C@H]3O[C@]3(C)CC/C=C(/C)[C@@H](OC(=O)Nc3ccc([N+](=O)[O-])cc3)C[C@@H]12	78	83.3	92.4	84.1	0.2	75.2	0	94.1	38	98.6	100	78.9
C=C1C(=O)O[C@@H]2[C@H]3O[C@]3(C)CC/C=C(/C)[C@@H](OC(C(=O)OCc3ccccc3)c3ccccc3)C[C@@H]12 (some centres undefined)	79	69.8	84.1	89.4	0.6	66.3	-1.3	91.9	63.7	101	103	82
C=C1C(=O)O[C@@H]2[C@H]3O[C@]3(C)CC/C=C(/COC(=O)c3ccc(C(F)(F)F)cc3)CC[C@@H]12	63.9	94.1	67.8	95.9	0	85.4	-1.6	69.3	27.3	75.5	73.6	92.4
